Compound activity from PubChem BioAssay.
ARFGAP1 inh: inhibits rat ARF GTPase activating protein 1; Q62848; Arfgap1-stimulated ARF1 GTP hydrolysis, GDP FP detection; inhibition, % at 16.5 µM; actives 0.26% (n = 360,000); AID 651572;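 active = inhibition above a per-plate limit, mean inhibition of low control wells plus 3 SD, cut at about 25% in these data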;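 also: 0% = DMSO wells with enzyme and 100% = wells lacking Arfgap1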
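System: truncated rat Arfgap1 GAP domain / Medium: HEPES-based buffer, pH 7.5 / Also added: N-terminally truncated human ARF1-GTP substrate / Incubation: enzyme reaction 120 min at 25 °C after 20 min preincubation / Measured by: FP of antibody-bound GDP Alexa 633 tracer, ex 620/em 688 nm / Replicates: singlicate, each compound tested once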
ASAP1 inh: ASAP1 ArfGAP inhibition; Q9ULH1; ASAP1-stimulated ARF1 GTP hydrolysis, GDP FP detection; inhibition, % at 16.5 µM; actives 0.19% (n = 360,000); AID 624377; in the data active = inhibition above about 25%;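 also: 0% = vehicle with enzyme and substrate and 100% = no enzyme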
procasp7 counter: counter-screen for procaspase-3 activators: activators of human procaspase-7; recombinant procaspase-7, Ac-DEVD-pNA absorbance 405 nm; D23A/D198A/D206A triple mutant, cannot self-cleave; scale: DMSO 0, 5 µM enzyme 100; actives 0.093% (n = 330,000); activation, % at 8.5 µM;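 active = percent activation above the screen-wide mean plus 3 SD, cut at about 25% in these data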
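System: Uncleavable procaspase-7 mutant enzyme; Amount: 2 µM procaspase-7 mutant as dispensed; Schedule: 1 h compound preincubation, 2 h substrate cleavage, 25 °C; Measured by: 405 nm absorbance of p-nitroaniline; Evaluation: percent activation from buffer-corrected 0–120 min absorbance change; Control set: low DMSO alone, high DMSO plus 5 µM PC-7.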
LANA-H2A inh: blocks KSHV LANA binding to histone H2A/H2B | actives 0.6% (n = 320,000) | Q9QR71 | inhibition, % (no concentration beside the values) | cell-free LANA-H2A/H2B peptide, fluorescence polarization; in the data active = inhibition mostly above about 10%, no sharp cut-off; inactive = mostly below about 6.7%
CR mimetic SO: yeast age-related superoxide inhibition as caloric restriction mimetic; S. cerevisiae aged cells, superoxide DHE fluorescence; hits give low values; actives 0.18% (n = 330,000); superoxide response (% of plate mean), % at 10 µM; AID 2690;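 active = superoxide response under a set limit, about three screen SD below normal, cut at about 65% in these data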;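 also: yeast aged for seven days with compound at 30 °C before DHE staining; 100% = average MFI of all compound-treated wells on the plate with controls excluded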
procasp3 activ: procaspase-3 (human) activation. recombinant procaspase-3 D3A, Ac-DEVD-pNA absorbance 405 nm. activation, % at 8.5 µM. actives 0.11% (n = 330,000);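 active = activation above the mean of all tested compounds plus 3 SD, cut at about 21% in these data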;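 also: 0% = DMSO alone and 100% = DMSO wells spiked with extra 5 µM PC-3 D3A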
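Assay system: Procaspase-3 D3A mutant, all three cleavage aspartates alanine. Buffer or medium: Zinc-free HEPES saline buffer with Triton X-100. Times: 1 h compound preincubation, 2 h substrate hydrolysis at 25 °C. Measured by: 405 nm absorbance of p-nitroaniline, reads at 0 and 120 min. Read-out basis: percent activation relative to control range. Replicates: singlicate.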
ASAP1 GAP conf: confirmation of human ASAP1 inhibitors; shares compounds with ASAP1 inh; inhibition, % at 16.5 µM; ASAP1-stimulated Arf1 GTPase, GDP fluorescence polarization; actives 37% (n = 620);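 active = mean inhibition over triplicates exceeds the hit threshold derived for the earlier primary screening run, cut at about 25% in these data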
An asterisk follows results filed as active; · = no result shown. An excerpt weighted towards active compounds, which were near 1.2% of everything screened.

SMILES	ARFGAP1 inh	ASAP1 inh	procasp7 counter	LANA-H2A inh	CR mimetic SO	procasp3 activ	ASAP1 GAP conf
COc1ccc(S(=O)(=O)N2CCCC2)c(Cl)c1Cl	5.4	25.2*	5.6	-3.5	95.1	-0.5	0.5
Cc1ccc(-c2nc(Nc3cccc(O)c3)c3ccccc3n2)cc1	20.2	28.9*	11.1	0.4	100.6	1.6	19.0
COc1ccc2cc(C(=O)Nc3ccc(F)cc3)sc(=O)c2c1OC	-4.8	26.5*	-5.0	-0.9	99.3	6.1	22.0
O=C(Nc1ccc(NC(=S)NC(=O)c2ccco2)cc1)c1ccc(Br)cc1	9.8	58.4*	·	·	·	·	161.2*
C[C@H]1O[C@H](C2CCCC2)CC2=C1C(=O)OC(C)(C)O2	-2.6	-0.3	·	·	·	·	·
Nn1c(SCC(=O)Nc2cc(S(=O)(=O)N3CCOCC3)ccc2Cl)nnc1-c1cccnc1	-9.5	5.7	1.3	-9.5	94.6	-7.8	·
Cc1ccc2c(CC(=O)N3CCN(c4ccccc4)CC3)coc2c1	3.2	24.8*	4.1	-2.2	103.8	-0.7	1.1
CCCCOc1ccc(C(=O)N2CCNC(=O)C2)cc1	1.5	-1.0	9.3	2.0	96.5	-2.5	·
NC(=O)CN1C(=O)NC2(CCCc3ccccc32)C1=O (stereo not drawn)	1.5	25.1*	-2.3	0.6	91.0	10.3	5.0
CC(C)(C)c1nc(N2CCN(C(=O)c3ccco3)CC2)c2nnn(Cc3ccccc3)c2n1	14.3	49.2*	11.2	1.0	88.0	2.6	2.6
O=C(Nc1c(-c2ccccc2)[nH][nH]c1=O)c1ccc2c(c1)OCO2	-0.1	-5.1	·	·	·	·	·
COc1ccc(Cn2ccnc2SCC(=O)Nc2ccccc2OC)cc1	-3.6	25.7*	3.3	-11.3	90.0	-1.6	10.3
Cn1c(=O)cc(SCC(=O)N2CCCC2)c2ccccc21	1.9	34.5*	-0.4	0.6	105.0	5.6	3.4
COc1cccc(N2CC(NS(=O)(=O)c3cccnc3)CC2=O)c1 (stereo not drawn)	-16.8	2.3	-3.1	4.6	82.9	6.2	·
CCc1sc(C(=O)Nc2ccc3c(c2)OCCO3)cc1Br	-5.4	9.7	-5.0	-2.3	92.1	-0.3	·
CS(=O)(=O)N(Cc1ccc(Cl)cc1)c1ccc(C(=O)NCc2ccccn2)cc1	7.0	31.1*	6.6	-1.3	96.0	-0.8	8.7
Cc1cc(C)cc(N(CC(=O)Nc2ccccc2C(=O)N2CCOCC2)S(C)(=O)=O)c1	-0.3	6.3	2.1	0.9	105.1	4.6	·
O=C(OCCN1C(=O)c2ccccc2C1=O)c1cc(S(=O)(=O)N2CCOCC2)ccc1Cl	6.7	-9.0	9.4	0.0	97.9	2.2	·
N#Cc1c(-c2ccncc2)c2c([nH]c1=O)-c1ccccc1OC2	-6.7	9.7	-0.6	-5.4	97.6	-7.8	·
CC(C)CCCN1C(N(C)C)=NC[C@@H]1Cc1ccccc1	11.1	-3.9	0.8	-0.6	106.1	7.2	·
COc1ccc(C)cc1NC(=O)CN(C)S(=O)(=O)c1ccc2c(c1)CC(C)N2C(C)=O (stereo not drawn)	4.8	3.8	-1.2	4.5	108.1	-2.0	·
Cc1cc(OCC(=O)Nc2ccc3oc(-c4ccncc4)nc3c2)ccc1Cl	13.8	27.7*	8.3	0.5	102.6	13.1	131.4*
Cc1cccc(Nc2nnc(SCC(=O)Nc3cccnc3Cl)s2)c1	3.9	29.7*	9.4	·	109.2	-4.6	2.5
COc1ccc(CC(=O)N[C@@H](CCSC)C(=O)N2CCC3(CC2)NCCc2[nH]cnc23)cc1	6.8	-2.6	10.4	8.6	111.2	9.7	·
CC1=NN(c2ccccc2)C(=O)C1N=Nc1cccc(O)c1 (stereo not drawn)	-2.0	29.4*	-6.2	-4.9	96.6	10.8	10.4
